Data published in ChEMBL document CHEMBL1149025, “Cytotoxic and antibacterial dihydrochalcones from Piper aduncum” (1994).
≈ marks a conversion by molar mass, not a printed value.

Legend:
Assay type in all cases: functional
KB = experiment: Cytotoxicity against human KB cells after 72 hrs; details: read-out: ED50 (the source's name)
Method in brief: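 KB cells were grown in BME with 10% heat-inactivated FBS at 37° under 5% CO₂. Samples in DMSO (final 0.5%) were added at log growth phase, at five concentrations, for 72 h. Growth was measured by protein determination as a percentage of DMSO-only controls, corrected for starting cell number. Assays were run in duplicate, and ED₅₀ was taken from semilogarithmic plots of the averaged data.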

Bacillus subtilis = experiment: Antibacterial activity against Bacillus subtilis ATCC 6633 by bioautographic assay
Method in brief: (§1)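 Overnight 37° nutrient-broth cultures; the developed TLC plate was dipped in the bacterial suspension and held moist at 37° for 20 h. It was then sprayed with 0.5% iodonitrotetrazolium chloride in H₂O and kept a further 4 h moist at 37°. Pure compounds were spotted (3 mm) at 0.1–5 μg in CH₂Cl₂, with chloramphenicol as positive control.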

Micrococcus luteus = experiment: Antibacterial activity against Micrococcus luteus ATCC 9341 by bioautographic assay; method in brief: as §1
Escherichia coli = experiment: Antibacterial activity against Escherichia coli ATCC 25922 by bioautographic assay
Method in brief: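 Bioautography used an overnight 37° nutrient-broth culture, and the developed TLC plate was dipped in the suspension. It was incubated moist at 37° for 6 h, sprayed with 0.5% aqueous iodonitrotetrazolium chloride, then kept moist at room temperature for 15 h. White zones against pink colonies marked inhibition. Pure compounds were spotted (3 mm) at 0.1–5 μg in CH₂Cl₂, with chloramphenicol as positive control.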

Biomphalaria glabrata = experiment: Molluscicidal activity against Biomphalaria glabrata assessed as mortality after 24 hrs by microscopy
Method in brief: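 Snails exposed to samples dissolved in 100 μl DMSO and diluted to 100 ml with distilled H₂O. After 24 h, snails counted dead when no heartbeat was seen under the microscope.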

Compound | MIC (Bacillus subtilis) [µg] | MIC (Micrococcus luteus) [µg] | MIC (Escherichia coli) [µg] | EC50 (KB) [mg/L] | LC100 (Biomphalaria glabrata) [ppm]
COc1cc(O)c(C(=O)CCc2ccccc2)c(O)c1 | 0.3 | 0.3 | >5 | > 10 | >30
COC(=O)c1ccc2c(c1)C[C@H](C(C)(C)O)O2 [ANODENDROIC ACID METHYL ESTER] | 3.2 | >5 | >5 | > 10 | 
COc1cc(O)c(C(=O)CCc2ccc(O)cc2)c(O)c1 [ASEBOGENIN] | 0.1 | 0.6 | >5 | > 10 | 12
COc1cc([C@@H]2c3cc4c(cc3[C@H](O)[C@H]3COC(=O)[C@H]23)OCO4)cc(OC)c1OC [PODOFILOX] |  |  |  | 0.0003 (≈ 0.000724 µM) | 
COc1cc(O)c2c(c1)O[C@H](c1ccc(O)cc1)CC2=O [SAKURANETIN] | 0.5 | 2 | >5 | 10 (≈ 34.9 µM) | >30

Now from value to compound, other results behind:

MIC (Bacillus subtilis) [µg] | MIC (Micrococcus luteus) [µg] | MIC (Escherichia coli) [µg] | Compound | EC50 (KB) [mg/L] | LC100 (Biomphalaria glabrata) [ppm]
0.02 | 0.05 | 0.05 | O=C(N[C@H](CO)[C@H](O)c1ccc([N+](=O)[O-])cc1)C(Cl)Cl [CHLORAMPHENICOL] |  | 
1.6 | 1.6 | >5 | COC(=O)c1ccc(O)c(C(C=C(C)C)c2c(OC)cc(O)c(C(=O)CCc3ccccc3)c2O)c1 (stereo not given) [PIPERADUNCIN A] | 2.3 (≈ 4.69 µM) | 
0.2 | 0.4 | >5 | COC(=O)c1ccc(O)c([C@H]2c3c(OC)cc(O)c(C(=O)CCc4ccccc4)c3O[C@@H]2C(C)(C)O)c1 [PIPERADUNCIN B] | 4.7 (≈ 9.28 µM) | 
1.5 | 3 | >5 | COc1cc(O)c(C(=O)CCc2ccccc2)c(O)c1Cc1c(OC)cc(O)c(C(=O)CCc2ccccc2)c1O [PIPERADUNCIN C] | > 10 | 
